The target in data set [1] is C-C chemokine receptor type 1 (Homo sapiens) (UniProt P32246). Put plainly: Displacement of [125I]MIP-1a from human recombinant CCR1 receptor expressed in HEK293 cells. In kind it is cell-based. The settings on record: concentration not given here. Background: In a radioligand displacement assay an active substance lowers the binding of a labelled ligand.
The target in data set [2] is Thromboxane A2 receptor (Homo sapiens) (UniProt P21731). Put plainly: Displacement of [3H]SQ 29548 from human recombinant TXA2 receptor expressed in HEK293 cells. The settings on record: concentration not given here. Format: cell-based.
Data set [3] addresses Trace amine-associated receptor 1 (Rattus norvegicus, UniProt Q923Y9). Briefly: Inhibition of rat TAAR1. Summed up:
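In vitro cAMP functional assay with antagonism read as reversal of the response to the endogenous agonist beta-PEA. Efficacy was scaled so that 100% equals 0% minimum stimulation. Residual beta-PEA stimulation was taken at the highest test-compound concentration. Values are means of at least two independent experiments, with duplicates typically within a twofold margin.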

A short description of data set [4]: Intrinsic clearance in mouse liver microsomes measured per mg of protein. In kind it is ADME, Microsome. The procedure, abridged:
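Intrinsic clearance from in vitro incubation of compound with mouse liver microsomes, expressed per mg microsomal protein.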
On the technique in general: Microsomes from liver hold many membrane-bound enzymes, among them those of drug oxidation.

Data set [5] deals with Adenosine receptor A2a (Homo sapiens) (UniProt P29274). Put plainly: Displacement of [3H]CGS21680 from human recombinant A2A receptor expressed in HEK293 cells. Format: cell-based. The note with it: concentration not given here.
Adenosine receptor A2a (Homo sapiens), sequence (P29274 whole entry): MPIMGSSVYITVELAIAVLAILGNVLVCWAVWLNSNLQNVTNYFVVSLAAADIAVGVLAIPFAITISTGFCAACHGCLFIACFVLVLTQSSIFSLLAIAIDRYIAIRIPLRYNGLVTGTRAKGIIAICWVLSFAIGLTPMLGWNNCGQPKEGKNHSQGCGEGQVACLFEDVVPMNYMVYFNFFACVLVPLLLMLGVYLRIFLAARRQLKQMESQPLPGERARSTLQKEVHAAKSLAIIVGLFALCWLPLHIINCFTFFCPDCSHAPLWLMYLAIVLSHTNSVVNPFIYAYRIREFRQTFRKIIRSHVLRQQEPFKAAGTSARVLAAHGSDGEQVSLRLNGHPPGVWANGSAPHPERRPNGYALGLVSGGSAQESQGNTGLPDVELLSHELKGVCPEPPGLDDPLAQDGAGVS

C-C chemokine receptor type 1 (Homo sapiens), sequence (P32246 whole entry): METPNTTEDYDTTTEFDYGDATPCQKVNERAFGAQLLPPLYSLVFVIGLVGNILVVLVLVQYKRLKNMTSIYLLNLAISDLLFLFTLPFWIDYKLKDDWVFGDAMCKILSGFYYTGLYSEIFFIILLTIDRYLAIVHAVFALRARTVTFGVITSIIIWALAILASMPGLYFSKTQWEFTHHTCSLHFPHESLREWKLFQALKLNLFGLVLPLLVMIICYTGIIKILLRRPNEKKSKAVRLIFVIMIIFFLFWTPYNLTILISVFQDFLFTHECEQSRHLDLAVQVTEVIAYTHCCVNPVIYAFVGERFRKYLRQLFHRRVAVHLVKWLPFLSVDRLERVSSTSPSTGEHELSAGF
Thromboxane A2 receptor (Homo sapiens), sequence (P21731 whole entry): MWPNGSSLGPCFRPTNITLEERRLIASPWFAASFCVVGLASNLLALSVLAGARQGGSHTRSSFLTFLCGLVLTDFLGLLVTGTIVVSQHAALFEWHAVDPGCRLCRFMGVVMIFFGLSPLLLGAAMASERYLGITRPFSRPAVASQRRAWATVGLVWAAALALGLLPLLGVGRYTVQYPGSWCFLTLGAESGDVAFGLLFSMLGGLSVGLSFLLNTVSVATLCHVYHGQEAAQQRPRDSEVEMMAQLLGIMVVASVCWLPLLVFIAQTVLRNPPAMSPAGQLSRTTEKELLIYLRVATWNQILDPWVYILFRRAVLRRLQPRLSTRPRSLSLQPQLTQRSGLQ
Trace amine-associated receptor 1, sequence (Q923Y9 whole entry): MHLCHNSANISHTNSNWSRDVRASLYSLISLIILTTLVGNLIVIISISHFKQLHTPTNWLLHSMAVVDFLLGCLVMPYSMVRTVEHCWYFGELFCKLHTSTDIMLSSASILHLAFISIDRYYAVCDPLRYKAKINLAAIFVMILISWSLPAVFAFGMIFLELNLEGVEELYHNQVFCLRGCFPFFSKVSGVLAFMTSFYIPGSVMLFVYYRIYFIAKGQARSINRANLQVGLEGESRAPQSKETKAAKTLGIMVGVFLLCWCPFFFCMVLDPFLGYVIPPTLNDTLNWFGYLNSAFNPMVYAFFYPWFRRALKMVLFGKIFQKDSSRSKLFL

As to `CCOc1cccc(NC(=O)c2ccc(N3CCCC3)c(C(F)(F)F)c2)c1`, the figures for the inhibition in data set [1], in data set [2] and in data set [5] were 0%, 8% and 13%, respectively. The compound also displayed a Ki in data set [3] of 942 nM. For the same compound, in data set [4], the clearance amounted to 109 µL/min/mg.

A word on the inhibition: it is the share of the control response that was lost under treatment. In general, Ki refers to a dissociation constant, usually derived from enzyme kinetics or from competition with a known ligand. A lower Ki goes with a stronger hold on the target.

The record behind these values is ChEMBL document CHEMBL1667822, “Selective antagonists of mouse trace amine-associated receptor 1 (mTAAR1): discovery of EPPTB (RO5212773)” (Bioorg Med Chem Lett, 2011).
